The values below come from PubChem BioAssay.

Calls of active or inactive are those of the source.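 How the source made its calls, unless noted: active means NADPH fluorescence slope more negative than the mean of all samples by about 3 SD, 99.7% confidence; inactive means the rest.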

Assay [1] can be described thus: inhibitors of TNFa-induced NFkB p65 translocation, primary screen, imaging, HUVEC, MLSMR starter and 10KST1 sets (AID 438;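 active means inhibition above 20% together with a positive visual image hit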;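 further: compound added about 3h40 before a 20 min TNFalpha stimulation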;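 on inhibition: signal is the nuclear over cytoplasmic p65 intensity ratio per well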). To be noted: HUVEC TNFa-induced p65 nuclear translocation; cell count: measured here: nuclei count (cytotoxicity indicator), at 2.08 µM; inhibition: at 2 µM, stronger effect = higher value, 0% TNFa-plus-vehicle, 100% no-TNFa wells.
A short description of assay [2]: inhibitors of mutant huntingtin aggregation, primary screen, imaging, exon1htt(103Q)mCFP cells, high-content imaging (AID 483;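 active means visual image review flags a hit and inhibition of aggregation exceeds 20%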;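 further: compound exposure lasted 3 days before fixation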;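 on nuclei count: percent of the per-plate median nuclei count of sample wells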). The note with it: exon1htt(103Q)mCFP cell line, aggregate imaging, at 2 µM; inhibition of aggregation: stronger effect = higher value; nuclei count: measured here: cell count, toxicity.
Assay [3] in a line: inhibitors of E-selectin induction by TNFa, primary screen, imaging, HUVEC, immunofluorescence, MLSMR starter and 10KST1 sets (AID 487;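 active means visually confirmed hit in the image check and inhibition above 20%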;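 on inhibition: signal is fraction of cell area covered by stained E-selectin grains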;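 on nuclei count: 100% = median nuclei count of all wells on the same plate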). The note with it: HUVEC TNFalpha-induced E-selectin immunofluorescence imaging, at 2 µM; inhibition: stronger effect = higher value; nuclei count: measured here: cell number, toxicity.
Assay [4] addresses Voltage-gated potassium channel subunit beta-2 (Rattus norvegicus) (UniProt P62483). As to the kind of experiment: KvBeta enzyme negative modulators, primary screen, biochemical, NADPH fluorescence (AID 622;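 active means fluorescence slope higher than the sample average by over 3 SD, cut at about -0.22 in these data, passing the limit was not always enough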;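 further: slope of raw intensity against log time taken from 70 to 1610 s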). To be noted: recombinant KvBeta, 4-cyanobenzaldehyde reduction, at 10 µM, stronger effect = higher value.
For assay [5] the target is unchanged. The assay is described as follows: KvBeta positive modulators, primary screen, biochemical, NADPH fluorescence (AID 623).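 Further: fluorescence intensity change per second fitted from 20 to 320 s.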 To be noted: Recombinant KvBeta, NADPH fluorescence decrease slope, 10 min; at 10 µM; stronger effect = lower value.
Assay [6] has as its target Muscarinic acetylcholine receptor M4 (Homo sapiens) (UniProt P08173). The assay is described as follows: compounds altering M4/GIRK thallium flux, either direction, primary screen, M4 allosteric agonist project, cell-based, HEK293 M4/GIRK, BTC-AM (AID 625;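 active means fluorescence slope after compound addition differing from the mean of all tested samples at 99.7% confidence, mostly higher but some lower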;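 further: thallium influx through GIRK channels coupled to M4 in HEK293 cells with BTC-AM dye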). To be noted: at 10 µM, actives lie on both sides. Summed up: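 Material: HEK293 cells with M4 receptor and GIRK channels; Times: cells overnight at 37 °C, BTC-AM loading 1 h, reads 2 min total; Technique: kinetic BTC-AM fluorescence sampled at 1 Hz, 10 s pre-addition baseline; Read-out basis: slope over 15–24 s of trace normalized to starting intensity; Controls: carbachol positive, DMSO negative.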

A short description of assay [7]: inhibitors of Sendai virus-induced IRF3 signaling, primary screen, TLR/RLR signaling modifier project, cell-based, Sendai virus stimulus, luciferase, 10K MLSCN set (AID 602276;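 active means inhibition at or above 50% at 10 µM; inactive means inhibition below 50%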;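 further: firefly luciferase from ISG56 promoter only with Renilla not read in this screen; 0% = Sendai virus plus DMSO and 100% = medium plus DMSO without virus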). The note with it: HEK293 RL24 IRF3 luciferase reporter, at 10 µM, stronger effect = higher value.
Assay [8] in a line: inhibitors of poly I:C-induced TLR3 signaling, primary screen, cell-based, poly I:C stimulus, luciferase, 10K MLSCN set (AID 602277;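 active means inhibition of the reporter signal at or above 50%; inactive means inhibition below 50%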). To be noted: HEK293-TLR3 RL24 IRF3 luciferase reporter, at 10 µM, stronger effect = higher value. In general terms: Reporter assays use an easily measured gene product as a stand-in for the process of interest.

Sequence of Muscarinic acetylcholine receptor M4 (Homo sapiens) (P08173 whole entry, looked up): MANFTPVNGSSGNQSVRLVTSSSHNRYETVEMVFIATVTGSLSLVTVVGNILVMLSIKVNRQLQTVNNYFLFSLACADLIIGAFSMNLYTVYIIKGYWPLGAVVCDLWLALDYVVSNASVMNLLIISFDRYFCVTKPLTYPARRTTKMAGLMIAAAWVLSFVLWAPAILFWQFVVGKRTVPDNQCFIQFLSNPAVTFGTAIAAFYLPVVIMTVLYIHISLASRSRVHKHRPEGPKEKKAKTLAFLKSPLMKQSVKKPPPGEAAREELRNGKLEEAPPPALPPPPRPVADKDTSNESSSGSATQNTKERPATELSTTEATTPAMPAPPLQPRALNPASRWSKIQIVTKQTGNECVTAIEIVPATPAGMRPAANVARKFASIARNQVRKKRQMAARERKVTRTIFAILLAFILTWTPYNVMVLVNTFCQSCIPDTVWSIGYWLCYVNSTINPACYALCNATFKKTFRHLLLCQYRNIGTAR
Sequence of Voltage-gated potassium channel subunit beta-2 (Rattus norvegicus) (P62483 whole entry, looked up): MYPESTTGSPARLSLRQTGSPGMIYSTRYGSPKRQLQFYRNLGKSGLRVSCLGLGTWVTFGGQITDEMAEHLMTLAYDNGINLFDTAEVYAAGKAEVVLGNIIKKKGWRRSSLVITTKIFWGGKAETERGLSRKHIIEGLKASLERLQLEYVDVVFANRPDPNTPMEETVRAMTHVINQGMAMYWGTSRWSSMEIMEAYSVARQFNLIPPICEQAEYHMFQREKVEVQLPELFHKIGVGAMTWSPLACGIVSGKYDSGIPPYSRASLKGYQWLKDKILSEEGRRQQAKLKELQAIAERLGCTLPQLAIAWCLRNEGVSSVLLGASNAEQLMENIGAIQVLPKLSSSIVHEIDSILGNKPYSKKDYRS

`O=c1c2c3c(sc2n2cnnc2n1CCc1ccccc1)CCCC3`: in assay [1], the cell count amounted to 660. Also, the inhibition – broadly, the change of the read-out against control, counted positive when it falls – in assay [1] was -1.4% (inactive); in assay [3], -171% (inactive); in assay [7], 2.46% (inactive); in assay [8], 2.39% (inactive). Further, the inhibition of aggregation in assay [2] was 3.7% (inactive). Besides, the nuclei count in assay [2] stood at 99.9%; in assay [3], 130%. Also, the fluorescence slope in assay [4] is -0.543 (inactive); in assay [6] it was 0.00413 (inactive). In addition, the NADPH fluorescence slope in assay [5] was -2.6e-05 (inactive).
Regarding `CC1(C)CC(=O)C=C(Nc2ccc(F)cc2)C1`, in assay [1], the cell count came to 454. The inhibition is 10.9% (inactive) in assay [1], -20% (inactive) in assay [3], -2.98% (inactive) in assay [7] and 13.6% (inactive) in assay [8]. For the same molecule, in assay [2], the inhibition of aggregation was 3.9% (inactive). The nuclei count in assay [2] worked out at 99.5%; in assay [3], 109%. Moreover, the fluorescence slope in assay [4] is -0.607 (inactive); in assay [6], 0.00469 (inactive). Besides, the NADPH fluorescence slope in assay [5] was 3.1e-05 (inactive).
Consider `CC(C)(C)OC(=O)N1CCC(C(=O)N2CCCCCC2)CC1`, for which, in assay [1], the cell count came to 383. The inhibition was 4.6% (inactive) in assay [1], -36.8% (inactive) in assay [3], 7.78% (inactive) in assay [7] and 11.9% (inactive) in assay [8]. The inhibition of aggregation in assay [2] was 0.1% (inactive). Further, the nuclei count in assay [2] stood at 90%; in assay [3] it was 97%. The fluorescence slope in assay [4] was -0.529 (inactive); in assay [6], 0.00575 (inactive). Also, the NADPH fluorescence slope in assay [5] is -8e-05 (inactive).
As for `Cc1nnc2sc(-c3cccc(NC(=O)c4cccnc4)c3)nn12`, the cell count in assay [1] was 295. Besides, the inhibition in assay [1] was -6% (inactive); in assay [3] it was -54% (inactive); in assay [7], -21% (inactive); in assay [8], -15.6% (inactive). Besides, the inhibition of aggregation in assay [2] was 5% (inactive). Moreover, the nuclei count in assay [2] turned out to be 89.2%; in assay [3] it was 108%. Further, the fluorescence slope in assay [4] is -0.346 (inactive); in assay [6], 0.006 (inactive). In assay [5], the NADPH fluorescence slope was 1.1e-05 (inactive).
Take `COc1ccc(NC(=O)CSc2nnc(-c3ccncc3)n2CC2CCCO2)c(OC)c1` (centres undefined): in assay [1], the cell count came out at 587. Besides, the inhibition in assay [1] was -6.1% (inactive); in assay [3], -89.2% (inactive); in assay [7], 7.58% (inactive); in assay [8], 28% (inactive). The inhibition of aggregation in assay [2] is 18.1% (inactive). Further, the nuclei count in assay [2] was determined as 87.6%; in assay [3], 119%. The fluorescence slope is -0.575 (inactive) in assay [4] and 0.00641 (inactive) in assay [6]. Further, the NADPH fluorescence slope in assay [5] is -1.2e-05 (inactive).
Take `COc1ccccc1C(=O)Nc1ccccc1C(=O)N1CCCC1`: the cell count in assay [1] was found to be 675. Besides, the inhibition is -6.5% (inactive) in assay [1], -95.5% (inactive) in assay [3], 15.4% (inactive) in assay [7] and 17% (inactive) in assay [8]. For the same molecule, the inhibition of aggregation in assay [2] was -2.4% (inactive). Moreover, the nuclei count was determined as 108% in assay [2] and 115% in assay [3]. In addition, the fluorescence slope was -0.583 (inactive) in assay [4] and 0.00691 (inactive) in assay [6]. In addition, the NADPH fluorescence slope in assay [5] was -5.2e-05 (inactive).
With `O=C(CCNC(=O)Cn1ccc2ccccc2c1=O)NCCN1CCc2ccccc2C1`, the cell count in assay [1] came to 337. The inhibition is 0.5% (inactive) in assay [1], -26.8% (inactive) in assay [3], -3.36% (inactive) in assay [7] and 11.4% (inactive) in assay [8]. Further, the inhibition of aggregation in assay [2] was 16.2% (inactive). Also, the nuclei count in assay [2] was found to be 77.2%; in assay [3], 111%. The fluorescence slope in assay [4] was -0.474 (inactive); in assay [6] it was 0.00569 (inactive). In addition, the NADPH fluorescence slope in assay [5] was -0.000226 (inactive).
For `COc1ccc(-n2nnnc2-c2cccc(OC)c2)cc1`, the cell count in assay [1] amounted to 573. In addition, the inhibition was -45.9% (inactive) in assay [1], -101% (inactive) in assay [3], 34.8% (inactive) in assay [7] and 47.8% (inactive) in assay [8]. The inhibition of aggregation in assay [2] is -61.4% (inactive). Further, the nuclei count in assay [2] is 2.6%; in assay [3] it was 105%. Moreover, the fluorescence slope in assay [4] was -0.252 (inactive); in assay [6], 0.00701 (inactive). For the same molecule, in assay [5], the NADPH fluorescence slope was -3.1e-05 (inactive).
On to `O=C(COc1ccc(Cl)cc1)Nc1nc(-c2cccs2)cs1`, for which the cell count in assay [1] is 718. Further, the inhibition was -6.1% (inactive) in assay [1], -32.4% (inactive) in assay [3], 1.13% (inactive) in assay [7] and 0.877% (inactive) in assay [8]. In addition, in assay [2], the inhibition of aggregation is -1.6% (inactive). Further, the nuclei count in assay [2] came to 110%; in assay [3], 114%. The fluorescence slope in assay [4] is -0.567 (inactive); in assay [6] it was 0.00605 (inactive). Also, the NADPH fluorescence slope in assay [5] was 2.5e-05 (inactive).
